Source: ChEMBL document CHEMBL1121369, “Antihypertensive (2-aminoethyl)thiourea derivatives. 1” (J Med Chem, 1980)
Values joined by “and” are separate entries in the source; they are usually repeats but may differ in a detail not shown here. Equal entries are not always repeated.

Tests used:
Rattus norvegicus [1] = assay: Compound is measured for oral antihypertensive activity in groups of 6-12 conscious spontaneously hypertensive rats at 60 mg/kg; format: functional
Method in brief: (§1)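 Male spontaneously hypertensive rats of Wistar–Okamoto origin (12–15 weeks old, bred in-house) were dosed orally, in groups of 6–12 and conscious. Each rat was warmed for 5–10 min at 37–38 °C, then restrained. Systolic pressure was read indirectly at the tail with an occluding cuff and a piezoelectric pulse transducer, before dosing and at 1, 3, 6 and 24 h after.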

Rattus norvegicus [2] = assay: Compound is measured for oral antihypertensive activity in groups of 6-12 deoxy-corticosterone-sodium hypertensive (DOCA-Na) rats at 60 mg/kg(fall in systolic blood pressure 6-24 h after dosing); format: functional, Artery
Method in brief: (§2)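 DOCA-Na rats were given two weeks to become hypertensive (systolic above 200 mmHg) and were then dosed orally, in groups of 6–12 and unanesthetized. Rats were warmed for 5–10 min at 37–38 °C and restrained. Systolic tail pressure was read with a cuff and pneumatic pulse transducer, before dosing and at 1, 3, 6 and 24 h post-dose.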

Rattus norvegicus [3] = assay: Compound is measured for oral antihypertensive activity in groups of 6-12 deoxy-corticosterone-sodium hypertensive (DOCA-Na) rats at 10 mg/kg; Range is 10-15%; format: functional; method in brief: as §2
Rattus norvegicus [4] = assay: Compound is measured for oral antihypertensive activity in groups of 6-12 conscious spontaneously hypertensive rats at 250 mg/kg; Range is 10-15%; format: functional; method in brief: as §1
Rattus norvegicus [5] = assay: Compound is measured for oral antihypertensive activity in groups of 6-12 conscious spontaneously hypertensive rats at 45 mg/kg; Range is 10-15%; format: functional; method in brief: as §1
Rattus norvegicus [6] = assay: Compound is measured for oral antihypertensive activity in groups of 6-12 conscious spontaneously hypertensive rats at 200 mg/kg; Range is 15-20%; format: functional; method in brief: as §1
Rattus norvegicus [7] = assay: Compound is measured for oral antihypertensive activity in groups of 6-12 conscious spontaneously hypertensive rats at 100 mg/kg; format: functional; method in brief: as §1
Rattus norvegicus [8] = assay: Compound is measured for oral antihypertensive activity in groups of 6-12 conscious spontaneously hypertensive rats at 10 mg/kg; format: functional; method in brief: as §1
Rattus norvegicus [9] = assay: Compound is measured for oral antihypertensive activity in groups of 6-12 conscious spontaneously hypertensive rats at 175 mg/kg; format: functional; method in brief: as §1
Rattus norvegicus [10] = assay: Compound is measured for oral antihypertensive activity in groups of 6-12 conscious spontaneously hypertensive rats at 85 mg/kg; format: functional; method in brief: as §1
Rattus norvegicus [11] = assay: Compound is measured for oral antihypertensive activity in groups of 6-12 conscious spontaneously hypertensive rats at 100 mg/kg; Range is 15-20%; format: functional; method in brief: as §1
Rattus norvegicus [12] = assay: Compound is measured for oral antihypertensive activity in groups of 6-12 deoxy-corticosterone-sodium hypertensive (DOCA-Na) rats at 1 mg/kg; format: functional; method in brief: as §2
Rattus norvegicus [13] = assay: Compound is measured for oral antihypertensive activity in groups of 6-12 conscious spontaneously hypertensive rats at 0.5 mg/kg; format: functional; method in brief: as §1
Rattus norvegicus [14] = assay: Compound is measured for oral antihypertensive activity in groups of 6-12 conscious spontaneously hypertensive rats at 10 mg/kg(fall in systolic blood pressure 6-24 hr after dosing); format: functional, Artery; method in brief: as §1
Rattus norvegicus [15] = assay: Compound is measured for oral antihypertensive activity in groups of 6-12 deoxy-corticosterone-sodium hypertensive (DOCA-Na) rats at 5 mg/kg; Range is 10-15%; format: functional; method in brief: as §2
Rattus norvegicus [16] = assay: Compound is measured for oral antihypertensive activity in groups of 6-12 conscious spontaneously hypertensive rats at 1 mg/kg (fall in systolic blood pressure 6-24 hr after dosing); format: functional, Artery; method in brief: as §1
Rattus norvegicus [17] = assay: Compound is measured for oral antihypertensive activity in groups of 6-12 deoxy-corticosterone-sodium hypertensive (DOCA-Na) rats at 10 mg/kg(fall in systolic blood pressure 6-24 hr after dosing); format: functional, Artery; method in brief: as §2
Rattus norvegicus [18] = assay: Compound is measured for oral antihypertensive activity in groups of 6-12 conscious spontaneously hypertensive rats at 30 mg/kg; format: functional; method in brief: as §1
Rattus norvegicus [19] = assay: Compound is measured for oral antihypertensive activity in groups of 6-12 conscious spontaneously hypertensive rats at 50 mg/kg(fall in systolic blood pressure 6-24 hr after dosing); format: functional, Artery; method in brief: as §1
Rattus norvegicus [20] = assay: Compound is measured for oral antihypertensive activity in groups of 6-12 conscious spontaneously hypertensive rats at 10 mg/kg; Range is 15-20%; format: functional; method in brief: as §1
Rattus norvegicus [21] = assay: (§3) Oral dose required to cause 20% fall in sedation; Increase in foot shock rate; format: functional
Method in brief: (§4)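 Male Charles River C-D rats and squirrel monkeys were trained to press a lever at a stable rate to postpone a 5-s foot shock, given every 20 s on failure. Drugs were given orally, with control sessions before, between and after test sessions. Avoidance-rate decrease and the increase in shocks/hour were recorded. Significance threshold: a 12% decrease or 4 extra shocks/hour (p ≤ 0.05).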

Monkey = assay: as §3; format: functional; method in brief: as §4
Rattus norvegicus [22] = assay: Compound is measured for oral antihypertensive activity in groups of 6-12 deoxy-corticosterone-sodium hypertensive (DOCA-Na) rats at 1 mg/kg; Range is 15-20%; format: functional; method in brief: as §2
Rattus norvegicus [23] = assay: Compound is measured for oral antihypertensive activity in groups of 6-12 deoxy-corticosterone-sodium hypertensive (DOCA-Na) rats at 0.5 mg/kg; format: functional; method in brief: as §2
Rattus norvegicus [24] = assay: (§5) Oral dose required to cause 20% fall in blood pressure; format: functional
Rattus norvegicus [25] = assay: Compound is measured for oral antihypertensive activity in groups of 6-12 conscious spontaneously hypertensive rats at 1 mg/kg; Range is 15-20%; format: functional; method in brief: as §1
[26] = Therapeutic ratio is oral dose producing sedation/reduction in blood pressure; Range is 30-60; format: ADME, tissue-based
Rattus norvegicus [27] = assay: Compound is measured for oral antihypertensive activity in groups of 6-12 deoxy-corticosterone-sodium hypertensive (DOCA-Na) rats at 10 mg/kg (fall in systolic blood pressure 6-24 hr after dosing); format: functional, Artery; method in brief: as §2
Rattus norvegicus [28] = assay: Compound is measured for oral antihypertensive activity in groups of 6-12 conscious spontaneously hypertensive rats at 10 mg/kg (fall in systolic blood pressure 6-24 hr after dosing); format: functional, Artery; method in brief: as §1
Canis familiaris [29] = assay: as §5; format: functional, Canis lupus familiaris
Canis familiaris [30] = assay: Oral dose required to cause 20% fall in sedation; Range is 30-60; format: functional, Canis lupus familiaris
Rattus norvegicus [31] = assay: Oral dose required to cause 20% fall in sedation; Decrease spontaneous motor activity; format: functional
Method in brief: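 Normotensive rats were dosed orally. Spontaneous motor activity was counted with an electronic motility meter over a 10-min period starting 1 h after dosing. The dose was estimated from dose–response curves, with 95% fiducial limits.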

[32] = Therapeutic ratio is oral dose producing sedation/reduction in blood pressure; format: ADME, tissue-based
Rattus norvegicus [33] = assay: Compound is measured for oral antihypertensive activity in groups of 6-12 deoxy-corticosterone-sodium hypertensive (DOCA-Na) rats at 10 mg/kg; format: functional; method in brief: as §2
Rattus norvegicus [34] = assay: Compound is measured for oral antihypertensive activity in groups of 6-12 conscious spontaneously hypertensive rats at 75 mg/kg; format: functional; method in brief: as §1
Rattus norvegicus [35] = assay: Compound is measured for oral antihypertensive activity in groups of 6-12 deoxy-corticosterone-sodium hypertensive (DOCA-Na) rats at 10 mg/kg; Range is 15-20%; format: functional; method in brief: as §2
Rattus norvegicus [36] = assay: Compound is measured for oral antihypertensive activity in groups of 6-12 conscious spontaneously hypertensive rats at 250 mg/kg; format: functional; method in brief: as §1
Rattus norvegicus [37] = assay: Compound is measured for oral antihypertensive activity in groups of 6-12 conscious spontaneously hypertensive rats at 160 mg/kg; Range is 15-20%; format: functional; method in brief: as §1
in vivo = conditions: blood, po

Structure (SMILES): N/C(S)=N/c1c(Cl)cccc1Cl
- Effect (Rattus norvegicus [1]): <10%
- Effect (Rattus norvegicus [2]): < 10%

Structure (SMILES): NCC/N=C(\N)Nc1c(Cl)cccc1Cl
- Effect (Rattus norvegicus [3]): 10%
- Effect (Rattus norvegicus [4]): 10%

Structure (SMILES): CCN(CC)CC/N=C(\S)Nc1c(Cl)cccc1Cl.Cl
- Effect (Rattus norvegicus [5]): 10%

Structure (SMILES): NCCC/N=C(\S)Nc1c(Cl)cccc1Cl
- Effect (Rattus norvegicus [6]): 15%

Structure (SMILES): CN1CCN(/C(S)=N/c2c(Cl)cccc2Cl)CC1.Cl
- Effect (Rattus norvegicus [1]): <10%

Structure (SMILES): COc1cccc(OC)c1/N=C(\S)NCCN.O=C(O)/C=C\C(=O)O
- Effect (Rattus norvegicus [7]): <10%

Structure (SMILES): Cl.NCC/N=C(\S)Nc1ccccc1
- Effect (Rattus norvegicus [8]): <10%

Structure (SMILES): OCC/N=C(\S)Nc1c(Cl)cccc1Cl
- Effect (Rattus norvegicus [9]): <10%

Structure (SMILES): CNCCN(C)/C(S)=N/c1c(Cl)cccc1Cl.O=C(O)/C=C\C(=O)O
- Effect (Rattus norvegicus [10]): <10%

Structure (SMILES): NCC/N=C(\S)Nc1c(Cl)cc(Cl)cc1Cl.O=C(O)/C=C\C(=O)O
- Effect (Rattus norvegicus [8]): <10%
- Effect (Rattus norvegicus [11]): 15%

Structure (SMILES): NCC/N=C(\S)Nc1cccc(Cl)c1Cl.O=C(O)/C=C\C(=O)O
- Effect (Rattus norvegicus [12]): <10%
- Effect (Rattus norvegicus [13]): <10%
- Effect (Rattus norvegicus [14]): >20%
- Effect (Rattus norvegicus [15]): 10%
- Effect (Rattus norvegicus [16]): >20%
- Effect (Rattus norvegicus [17]): >20%

Structure (SMILES): NS(=O)(=O)CC/N=C(\S)Nc1c(Cl)cccc1Cl
- Effect (Rattus norvegicus [11]): 15%

Structure (SMILES): Cl.S=C(NCCN1CCCCC1)Nc1c(Cl)cccc1Cl
- Effect (Rattus norvegicus [18]): <10%

Structure (SMILES): Cc1ccc(/N=C(\S)NCCN)c(C)c1.O=C(O)/C=C\C(=O)O
- Effect (Rattus norvegicus [7]): <10%

Structure (SMILES): NCC/N=C(\S)Nc1c(Cl)cc([N+](=O)[O-])cc1Cl.O=C(O)/C=C\C(=O)O
- Effect (Rattus norvegicus [8]): <10%
- Effect (Rattus norvegicus [19]): >20%

Structure (SMILES): Cc1cccc(C)c1/N=C(\S)NCCN.O=C(O)CCC(=O)O
- Effect (Rattus norvegicus [20]): 15%
- Effect (Rattus norvegicus [17]): >20%

Structure (SMILES): NCC/N=C(\S)Nc1c(Cl)cccc1Cl.O=C(O)/C=C\C(=O)O
- Dose (Rattus norvegicus [21]): 1.7 mg/kg
- Dose (Monkey): >64 mg/kg
- Effect (Rattus norvegicus [22]): 15%
- Effect (Rattus norvegicus [23]): <10%
- Effect (Rattus norvegicus [13]): <10%
- Dose (Rattus norvegicus [24]): 2.4 mg/kg
- Effect (Rattus norvegicus [25]): 15%
- selectivity ratio [26]: 30
- Effect (Rattus norvegicus [27]): >20%
- Effect (Rattus norvegicus [28]): >20%
- Dose (Canis familiaris [29]): 1 mg/kg
- Dose (Canis familiaris [30]): 30 mg/kg
- Dose (Rattus norvegicus [31]): 0.69 mg/kg
- Ratio [32]: 0.28 and 0.71

Structure (SMILES): CCO.NCC/N=C(\S)Nc1c(F)cccc1F.O=C(O)CCC(=O)O
- Effect (Rattus norvegicus [8]): <10%
- Effect (Rattus norvegicus [33]): <10%

Structure (SMILES): NCC/N=C(\S)Nc1c(Br)cccc1Br
- Effect (Rattus norvegicus [14]): >20%
- Effect (Rattus norvegicus [25]): 15%
- Effect (Rattus norvegicus [17]): >20%

Structure (SMILES): Cc1ccc(/N=C(\S)NCCN)c(Cl)c1.O=C(O)/C=C\C(=O)O
- Effect (Rattus norvegicus [7]): <10%

Structure (SMILES): N#CCCNC(=S)Nc1c(Cl)cccc1Cl
- Effect (Rattus norvegicus [34]): <10%

Structure (SMILES): O=C(O)CC/N=C(\S)Nc1c(Cl)cccc1Cl
- Effect (Rattus norvegicus [7]): <10%

Structure (SMILES): Cl.N=C(N)CC/N=C(\S)Nc1c(Cl)cccc1Cl
- Effect (Rattus norvegicus [7]): <10%

Structure (SMILES): CS/C(=N\CCN)Nc1c(Cl)cccc1Cl
- Effect (Rattus norvegicus [20]): 15%
- Effect (Rattus norvegicus [35]): 15%

Structure (SMILES): NC(=O)CC/N=C(\S)Nc1c(Cl)cccc1Cl
- Effect (Rattus norvegicus [7]): <10%

Structure (SMILES): CNCC/N=C(\S)Nc1c(Cl)cccc1Cl.O=C(O)/C=C\C(=O)O
- Effect (Rattus norvegicus [7]): <10%

Structure (SMILES): NCCNC(=O)Nc1c(Cl)cccc1Cl
- Effect (Rattus norvegicus [36]): <10%
- Effect (Rattus norvegicus [33]): <10%

Structure (SMILES): CN1CCN(CC/N=C(\S)Nc2c(Cl)cccc2Cl)CC1.Cl.Cl
- Effect (Rattus norvegicus [37]): 15%

Structure (SMILES): CCOC(=O)CC/N=C(\S)Nc1c(Cl)cccc1Cl
- Effect (Rattus norvegicus [7]): <10%

Structure (SMILES): Clc1cccc(Cl)c1NC1=NCCN1 [CLONIDINE]
- Dose (Monkey): 0.7 mg/kg
- Effect (Rattus norvegicus [23]): >20%
- Effect (Rattus norvegicus [13]): >20%
- Dose (Rattus norvegicus [24]): 0.06 mg/kg
- Dose (Canis familiaris [29]): 0.3 mg/kg
- Ratio [32]: 3
- selectivity ratio [32]: 1.83
- selectivity ratio (in vivo): 0.8

Structure (SMILES): CC(=O)NCC/N=C(\N)Nc1c(Cl)cccc1Cl
- Effect (Rattus norvegicus [36]): <10%
- Effect (Rattus norvegicus [33]): <10%

Structure (SMILES): N/N=C(\S)Nc1c(Cl)cccc1Cl
- Effect (Rattus norvegicus [36]): <10%
